Tests used:
Candida albicans [1] = experiment: Antifungal activity against Candida albicans isolated from human incubated for 72 hrs followed by serial sub-cultivation for 72 hrs by serial dilution technique; format: functional
Procedure, shortened: (§1)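 MFC: material from 72 h malt broth microdilution wells was serially sub-cultured into fresh broth plates and incubated a further 72 h at 28 °C. Fungicidal concentration is taken from growth after sub-culture. Duplicate, repeated three times.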

Talaromyces funiculosus [2] = experiment: Ratio of bifonazole to compound for Penicillium funiculosum ATCC 36839; format: functional
Candida albicans [3] = experiment: Ratio of bifonazole to compound for Candida albicans isolated from human; format: functional
Aspergillus ochraceus [4] = experiment: Antifungal activity against Aspergillus ochraceus ATCC 12066 after 72 hrs by serial dilution technique; format: functional; conditions: ATCC 12066, 72 h
Procedure, shortened: (§2)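 Modified microdilution in 96-well plates. Fungi were kept on malt agar at 4 °C. Spores were washed off in sterile 0.85% saline with 0.1% Tween 80. Compounds were dissolved at 1 mg/ml in 5% DMSO with 0.1% Tween 80 and added to malt broth with inoculum. Plates were shaken at 160 rpm for 72 h at 28 °C. Duplicate, repeated three times.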

Staphylococcus aureus [5] = experiment: Antibacterial activity against Staphylococcus aureus ATCC 6538 after 24 hrs by microdilution method; format: functional; conditions: ATCC 6538, 24 h
Procedure, shortened: (§3)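 Broth microdilution in 96-well plates. Bacterial suspensions were adjusted in sterile saline to 1.0 × 10⁵ CFU/ml, prepared daily and kept at 4 °C. Compound was added to LB broth with 1.0 × 10⁴ CFU per well and shaken at 160 rpm for 24 h at […] (so in the source). MIC is the lowest concentration with no visible growth under a binocular microscope. OD655 was also read. Duplicate, repeated three times.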

Talaromyces funiculosus [6] = experiment: Antifungal activity against Penicillium funiculosum ATCC 36839 after 72 hrs by serial dilution technique; format: functional; conditions: ATCC 36839, 72 h; procedure, shortened: as §2
Trichoderma viride [7] = experiment: Ratio of bifonazole to compound for Trichoderma viride IAM 5061; format: functional
Micrococcus flavus [8] = experiment: Antibacterial activity against Micrococcus flavus ATCC 10240 incubated for 24 hrs followed by serial sub-cultivation for 24 hrs by microdilution; format: functional; conditions: ATCC 10240, 24 h
Procedure, shortened: (§4)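 MBC: after the 24 h LB broth microdilution (1.0 × 10⁴ CFU per well, 160 rpm), wells were serially sub-cultured into fresh broth plates and incubated a further 24 h. MBC is the lowest concentration with no visible growth, taken as 99.5% killing of the original inoculum. Duplicate, repeated three times.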

Listeria monocytogenes [9] = experiment: Antibacterial activity against Listeria monocytogenes NCTC 7973 after 24 hrs by microdilution method; format: functional; conditions: NCTC 7973, 24 h; procedure, shortened: as §3
Aspergillus ochraceus [10] = experiment: Antifungal activity against Aspergillus ochraceus ATCC 12066 incubated for 72 hrs followed by serial sub-cultivation for 72 hrs by serial dilution technique; format: functional; conditions: ATCC 12066, 72 h; procedure, shortened: as §1
Aspergillus niger [11] = experiment: Ratio of bifonazole to compound for Aspergillus niger ATCC 6275; format: functional
Candida albicans [12] = experiment: Antifungal activity against Candida albicans isolated from human after 72 hrs by serial dilution technique; format: functional; procedure, shortened: as §2
Aspergillus ochraceus [13] = experiment: Ratio of ketoconazole to compound for Aspergillus ochraceus ATCC 12066; format: functional
Escherichia coli [14] = experiment: Antibacterial activity against Escherichia coli ATCC 35210 after 24 hrs by microdilution method; format: functional; conditions: ATCC 35210, 24 h; procedure, shortened: as §3
Candida albicans [15] = experiment: Ratio of ketoconazole to compound for Candida albicans isolated from human; format: functional
Aspergillus flavus [16] = experiment: Antifungal activity against Aspergillus flavus ATCC 9643 incubated for 72 hrs followed by serial sub-cultivation for 72 hrs by serial dilution technique; format: functional; conditions: ATCC 9643, 72 h; procedure, shortened: as §1
Aspergillus ochraceus [17] = experiment: Ratio of bifonazole to compound for Aspergillus ochraceus ATCC 12066; format: functional
Pseudomonas aeruginosa [18] = experiment: Antibacterial activity against Pseudomonas aeruginosa ATCC 27853 incubated for 24 hrs followed by serial sub-cultivation for 24 hrs by microdilution; format: functional; conditions: ATCC 27853, 24 h; procedure, shortened: as §4
Salmonella typhimurium [19] = experiment: Antibacterial activity against Salmonella Typhimurium ATCC 13311 after 24 hrs by microdilution method; format: functional, Salmonella enterica subsp. enterica serovar Typhimurium; conditions: Salmonella enterica, ATCC 13311, 24 h; procedure, shortened: as §3
Bacillus cereus [20] = experiment: Antibacterial activity against clinical isolate of Bacillus cereus after 24 hrs by microdilution method; format: functional; procedure, shortened: as §3
Penicillium ochrochloron [21] = experiment: Ratio of ketoconazole to compound for Penicillium ochrochloron ATCC 9112; format: functional
Trichoderma viride [22] = experiment: Antifungal activity against Trichoderma viride IAM 5061 incubated for 72 hrs followed by serial sub-cultivation for 72 hrs by serial dilution technique; format: functional; conditions: IAM 5061, 72 h; procedure, shortened: as §1
Pseudomonas aeruginosa [23] = experiment: Ratio of ampicillin MIC to compound MIC for Pseudomonas aeruginosa ATCC 27853; format: functional
Penicillium ochrochloron [24] = experiment: Antifungal activity against Penicillium ochrochloron ATCC 9112 after 72 hrs by serial dilution technique; format: functional; conditions: ATCC 9112, 72 h; procedure, shortened: as §2
Listeria monocytogenes [25] = experiment: Antibacterial activity against Listeria monocytogenes NCTC 7973 incubated for 24 hrs followed by serial sub-cultivation for 24 hrs by microdilution; format: functional; conditions: NCTC 7973, 24 h; procedure, shortened: as §4
Aspergillus ochraceus [26] = experiment: Antifungal activity against Aspergillus ochraceus after 72 hrs by serial dilution technique
Micrococcus flavus [27] = experiment: Antibacterial activity against Micrococcus flavus ATCC 10240 after 24 hrs by microdilution method; format: functional; conditions: ATCC 10240, 24 h; procedure, shortened: as §3
Pseudomonas aeruginosa [28] = experiment: Antibacterial activity against Pseudomonas aeruginosa ATCC 27853 after 24 hrs by microdilution method; format: functional; conditions: ATCC 27853, 24 h; procedure, shortened: as §3
Enterococcus faecalis [29] = experiment: Antibacterial activity against Enterococcus faecalis isolated from human after 24 hrs by microdilution method; format: functional; procedure, shortened: as §3
Staphylococcus aureus [30] = experiment: Antibacterial activity against Staphylococcus aureus ATCC 6538 incubated for 24 hrs followed by serial sub-cultivation for 24 hrs by microdilution method; format: functional; conditions: ATCC 6538, 24 h; procedure, shortened: as §4
Aspergillus niger [31] = experiment: Antifungal activity against Aspergillus niger ATCC 6275 incubated for 72 hrs followed by serial sub-cultivation for 72 hrs by serial dilution technique; format: functional; conditions: ATCC 6275, 72 h; procedure, shortened: as §1
Talaromyces funiculosus [32] = experiment: Antifungal activity against Penicillium funiculosum ATCC 36839 incubated for 72 hrs followed by serial sub-cultivation for 72 hrs by serial dilution technique; format: functional; conditions: ATCC 36839, 72 h; procedure, shortened: as §1
Aspergillus niger [33] = experiment: Antifungal activity against Aspergillus niger ATCC 6275 after 72 hrs by serial dilution technique; format: functional; conditions: ATCC 6275, 72 h; procedure, shortened: as §2
Enterococcus faecalis [34] = experiment: Antibacterial activity against Enterococcus faecalis isolated from human incubated for 24 hrs followed by serial sub-cultivation for 24 hrs by microdilution; format: functional; procedure, shortened: as §4
Penicillium ochrochloron [35] = experiment: Ratio of bifonazole to compound for Penicillium ochrochloron ATCC 9112; format: functional
Aspergillus flavus [36] = experiment: Antifungal activity against Aspergillus flavus ATCC 9643 after 72 hrs by serial dilution technique; format: functional; conditions: ATCC 9643, 72 h; procedure, shortened: as §2
Aspergillus fumigatus [37] = experiment: Antifungal activity against Aspergillus fumigatus isolated from human incubated for 72 hrs followed by serial sub-cultivation for 72 hrs by serial dilution technique; format: functional; procedure, shortened: as §1
Escherichia coli [38] = experiment: Antibacterial activity against Escherichia coli ATCC 35210 incubated for 24 hrs followed by serial sub-cultivation for 24 hrs by microdilution; format: functional; conditions: ATCC 35210, 24 h; procedure, shortened: as §4
Penicillium ochrochloron [39] = experiment: Antifungal activity against Penicillium ochrochloron ATCC 9112 incubated for 72 hrs followed by serial sub-cultivation for 72 hrs by serial dilution technique; format: functional; conditions: ATCC 9112, 72 h; procedure, shortened: as §1
Salmonella typhimurium [40] = experiment: Antibacterial activity against Salmonella Typhimurium ATCC 13311 incubated for 24 hrs followed by serial sub-cultivation for 24 hrs by microdilution; format: functional, Salmonella enterica subsp. enterica serovar Typhimurium; conditions: Salmonella enterica, ATCC 13311, 24 h; procedure, shortened: as §4
Trichoderma viride [41] = experiment: Antifungal activity against Trichoderma viride IAM 5061 after 72 hrs by serial dilution technique; format: functional; conditions: IAM 5061, 72 h; procedure, shortened: as §2
Bacillus cereus [42] = experiment: Antibacterial activity against clinical isolate of Bacillus cereus incubated for 24 hrs followed by serial sub-cultivation for 24 hrs by microdilution; format: functional; procedure, shortened: as §4
Aspergillus fumigatus [43] = experiment: Ratio of ketoconazole to compound for Aspergillus fumigatus isolated from human; format: functional

CNc1nc(C)c(C(=O)/C=C/c2cccc(C)c2)s1
91.9 µM: MBC (Micrococcus flavus [8]) | MFC (Aspergillus flavus [16]) | MBC (Pseudomonas aeruginosa [18]) | MBC (Salmonella typhimurium [40]) | MBC (Bacillus cereus [42])
37.8 µM: MIC (Aspergillus niger [33])
73.5 µM: MFC (Candida albicans [1]) | MIC (Staphylococcus aureus [5]) | MFC (Aspergillus ochraceus [10]) | MIC (Salmonella typhimurium [19]) | MIC (Bacillus cereus [20]) | MFC (Trichoderma viride [22]) | MIC (Micrococcus flavus [27]) | MIC (Pseudomonas aeruginosa [28]) | MFC (Aspergillus niger [31]) | MFC (Talaromyces funiculosus [32]) | MBC (Enterococcus faecalis [34]) | MFC (Aspergillus fumigatus [37]) | MBC (Escherichia coli [38]) | MFC (Penicillium ochrochloron [39])
10: Ratio (Talaromyces funiculosus [2]) | Ratio (Candida albicans [3]) | Ratio (Trichoderma viride [7]) | Ratio (Aspergillus niger [11]) | Ratio (Aspergillus ochraceus [13]) | Ratio (Candida albicans [15]) | Ratio (Aspergillus ochraceus [17]) | Ratio (Penicillium ochrochloron [21]) | Ratio (Pseudomonas aeruginosa [23]) | Ratio (Penicillium ochrochloron [35]) | Ratio (Aspergillus fumigatus [43])
55.1 µM: MIC (Candida albicans [12]) | MIC (Escherichia coli [14]) | MIC (Enterococcus faecalis [29])
36.8 µM: MIC (Aspergillus ochraceus [4]) | MIC (Talaromyces funiculosus [6]) | MIC (Penicillium ochrochloron [24]) | MIC (Aspergillus ochraceus [26]) | MIC (Aspergillus flavus [36]) | MIC (Trichoderma viride [41])
110 µM: MIC (Listeria monocytogenes [9]) | MBC (Listeria monocytogenes [25]) | MBC (Staphylococcus aureus [30])
